Data taken from ChEMBL document CHEMBL3627626, “6-Substituted Pyrrolo[2,3-d]pyrimidine Thienoyl Regioisomers as Targeted Antifolates for Folate Receptor α and the Proton-Coupled Folate Transporter in Human Tumors” (J Med Chem, 2015).
The source made the active and inactive calls. No cut-off for these calls is given here.

Experiments:
[1] = system: SK-OV-3; test: Antitumor activity against human SKOV3 cells expressing RFC/PCFT/FRalpha xenografted in folate-deficient diet fed NCR SCID mouse assessed as delay in tumor growth at 28 mg/kg, iv administered every 4 days on day 3, 7, 11 measured twice per week; assay type: functional, organism-based
Procedure, shortened: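 Female NCR SCID mice, 10 weeks old, given bilateral subcutaneous SKOV3 tumor fragments and randomized at 5 mice/group. Fed ad libitum a folate-deficient diet or a standard folate-replete diet. Dosed intravenously at 0.2 mL/injection on a Q4dx3 schedule (days 3, 7, 11). […] Tumors measured twice weekly; mice weighed daily.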

[2] = system: Mus musculus; test: Toxicity in folate-deficient diet fed NCR SCID mouse xenografted with human SKOV3 cells expressing RFC/PCFT/FRalpha assessed as body weight loss at 28 mg/kg, iv administered every 4 days on day 3, 7, 11 relative to control; assay type: organism-based, SK-OV-3; conditions: in vivo, 96 h
Procedure, shortened: (§1)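 Ten-week-old female NCR SCID mice, fed a folate-deficient or standard folate-replete diet, were implanted subcutaneously and bilaterally with SKOV3 tumour fragments. Randomised at 5 mice/group. Dosed intravenously, 0.2 mL per injection, in 5% ethanol/1% Tween-80/0.5% NaHCO3 in water at pH 6.5, on days 3, 7 and 11. Tumours measured twice weekly and mice weighed daily. T/C taken on day 21; growth delay and log cell kill also reported.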

[3] = system: SK-OV-3; test: Antitumor activity against human SKOV3 cells expressing RFC/PCFT/FRalpha xenografted in folate-replete diet fed NCR SCID mouse assessed as tumor growth inhibition at 28 mg/kg, iv administered every 4 days on day 3, 7, 11 measured on day 21 relative to control; assay type: functional; procedure, shortened: as §1
[4] = system: Mus musculus; test: Toxicity in folate-replete diet fed NCR SCID mouse xenografted with human SKOV3 cells expressing RFC/PCFT/FRalpha assessed as body weight loss at 28 mg/kg, iv administered every 4 days on day 3, 7, 11; assay type: organism-based, SK-OV-3; conditions: in vivo, 96 h
[5] = system: KB; test: Antiproliferative activity against human KB cells expressing FRalpha/PCFT/RFC assessed as cell growth inhibition after 96 hrs by CellTiter-Blue assay in presence of 200 nM folic acid; assay type: functional, cell-based
[6] = system: IGROV-1; test: Antiproliferative activity against human IGROV1 cells after 96 hrs by CellTiter-Blue assay; assay type: functional, cell-based; conditions: IGROV-1, 96 h
Procedure, shortened: (§2)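 IGROV1 and SKOV3 cells plated at ~2500–5000 cells/well in folate-free RPMI 1640 with 10% dialyzed FBS, antibiotics and 2 nM LCV, over a range of drug concentrations, ±200 nM folic acid in parallel. Incubated up to 96 h. Viability read by Cell Titer Blue fluorescence (ex 560/em 590 nm).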

[7] = system: SK-OV-3; test: Antiproliferative activity against human SKOV3 cells after 96 hrs by CellTiter-Blue assay; assay type: functional, cell-based; conditions: SK-OV-3, 96 h; procedure, shortened: as §2
[8] = system: SK-OV-3; test: Antiproliferative activity against human SKOV3 cells after 96 hrs by CellTiter-Blue assay in presence of 200 nM folic acid; assay type: functional, cell-based; conditions: SK-OV-3, 96 h; procedure, shortened: as §2
[9] = molecular target: Folate receptor alpha (Homo sapiens) (UniProt P15328); test: Displacement of [3H]-folic acid from human FRalpha expressed in Chinese hamster RT16 cells after 15 mins relative to folic acid; assay type: cell-based
Procedure, shortened: (§3)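 Competitive binding to surface folate receptor on RT16 (FRα) or D4 (FRβ) CHO cells. Cells were acid-washed (pH 3.5) to strip bound folate, then incubated in HEPES-buffered saline pH 7.4 with 50 nM [3H]folic acid plus unlabeled ligand (0–1000 nM) for 15 min at 0 °C. Bound label was normalised to protein. Affinity is the inverse molar ratio for 50% displacement, with folic acid set to 1. Mean of 4–10 experiments ±SE.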

[10] = molecular target: Folate receptor beta (Homo sapiens) (UniProt P14207); test: Displacement of [3H]-folic acid from human FRbeta expressed in Chinese hamster D4 cells after 15 mins relative to folic acid; assay type: cell-based; procedure, shortened: as §3
[11] = molecular target: T1, Trifunctional purine biosynthetic protein adenosine-3 (Homo sapiens) (UniProt P22102); test: Inhibition of GARFTase in human KB cells expressing FRalpha/PCFT/RFC assessed as cell growth inhibition after 96 hrs by CellTiter-Blue assay in presence of adenosine; assay type: cell-based
T1 sequence (whole entry): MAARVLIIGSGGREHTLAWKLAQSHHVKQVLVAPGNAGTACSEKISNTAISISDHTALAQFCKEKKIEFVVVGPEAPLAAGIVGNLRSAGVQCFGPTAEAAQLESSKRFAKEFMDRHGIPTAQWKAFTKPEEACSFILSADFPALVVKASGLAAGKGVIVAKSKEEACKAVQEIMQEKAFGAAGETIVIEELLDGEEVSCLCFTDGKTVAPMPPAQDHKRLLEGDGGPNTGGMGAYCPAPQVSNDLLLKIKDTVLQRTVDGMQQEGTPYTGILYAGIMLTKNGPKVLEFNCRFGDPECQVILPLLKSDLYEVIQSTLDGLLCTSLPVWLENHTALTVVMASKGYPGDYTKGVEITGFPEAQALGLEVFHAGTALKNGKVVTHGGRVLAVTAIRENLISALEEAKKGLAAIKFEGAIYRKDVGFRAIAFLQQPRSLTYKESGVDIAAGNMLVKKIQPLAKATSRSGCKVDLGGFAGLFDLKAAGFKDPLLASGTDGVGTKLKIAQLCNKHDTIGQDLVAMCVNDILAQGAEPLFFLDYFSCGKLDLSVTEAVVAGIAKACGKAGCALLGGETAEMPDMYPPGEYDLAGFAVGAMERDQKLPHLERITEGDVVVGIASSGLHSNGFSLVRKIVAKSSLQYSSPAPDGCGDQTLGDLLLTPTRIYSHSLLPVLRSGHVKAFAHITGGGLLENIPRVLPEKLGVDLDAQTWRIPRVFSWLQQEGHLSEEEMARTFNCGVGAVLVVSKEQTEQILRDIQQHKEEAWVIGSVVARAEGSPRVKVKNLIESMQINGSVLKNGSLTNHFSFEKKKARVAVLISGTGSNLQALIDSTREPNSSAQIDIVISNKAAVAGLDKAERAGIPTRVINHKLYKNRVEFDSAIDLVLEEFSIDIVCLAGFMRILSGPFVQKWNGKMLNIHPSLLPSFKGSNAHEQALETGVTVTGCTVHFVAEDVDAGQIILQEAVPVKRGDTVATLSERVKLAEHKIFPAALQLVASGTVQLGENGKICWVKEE

[12] = molecular target: T1, Trifunctional purine biosynthetic protein adenosine-3 (Homo sapiens); test: Inhibition of GARFTase in human KB cells expressing FRalpha/PCFT/RFC assessed as cell growth inhibition after 96 hrs by CellTiter-Blue assay in presence of AICA; assay type: cell-based
[13] = Binding affinity to human RFC expressed in Chinese hamster PC43-10 cells assessed as cell growth inhibition after 96 hrs by CellTiter-Blue assay
[14] = system: R2; test: Cellular uptake in PCFT-null Chinese hamster R2 cells at 0.5 uM at 37 degC at pH 5.5 measured over 2 mins; assay type: ADME, cell-based, Cricetulus griseus; conditions: r2, pH 5.5, 2 min
Procedure, shortened: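 R2/PCFT4 or PCFT-null R2 CHO cells were grown in suspension from spinner flasks. Uptake of 0.5 μM [3H]drug measured over 2 min at 37 °C in MES-buffered saline pH 5.5, with or without 10 μM unlabeled competitor. Uptake was quenched with ice-cold DPBS and cells solubilised in NaOH. Results are pmol/mg protein, mean ±SEM of three experiments.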

[15] = molecular target: T2, Proton-coupled folate transporter (Homo sapiens) (UniProt Q96NT5); test: Binding affinity to human PCFT expressed in Chinese hamster R2/PCFT4 cells assessed as intracellular drug transport rate at 37 degC at pH 5.5 measured over 2 mins by Lineweaver-Burk plot analysis; assay type: cell-based
T2 sequence (whole entry): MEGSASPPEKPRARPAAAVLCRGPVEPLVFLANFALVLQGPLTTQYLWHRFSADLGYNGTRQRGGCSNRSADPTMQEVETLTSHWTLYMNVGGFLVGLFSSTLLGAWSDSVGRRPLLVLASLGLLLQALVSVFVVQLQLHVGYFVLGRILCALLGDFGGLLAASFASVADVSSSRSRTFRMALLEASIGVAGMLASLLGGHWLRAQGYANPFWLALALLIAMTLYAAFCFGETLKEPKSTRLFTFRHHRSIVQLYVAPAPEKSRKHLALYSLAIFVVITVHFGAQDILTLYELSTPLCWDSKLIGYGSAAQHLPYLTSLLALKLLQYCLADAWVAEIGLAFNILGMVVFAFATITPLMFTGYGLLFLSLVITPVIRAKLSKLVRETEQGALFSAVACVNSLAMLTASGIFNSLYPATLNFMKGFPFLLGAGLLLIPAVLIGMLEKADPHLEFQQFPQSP
Procedure, shortened: (§4)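 R2/PCFT4 CHO cells were grown as monolayers, transferred to spinner flasks, and used as suspensions (5–10 × 10⁷ cells). Uptake was quenched with ice-cold DPBS and cells were NaOH-solubilized. Results are pmol/mg protein; Kt and Vmax come from Lineweaver–Burke plots.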

[16] = molecular target: T2, Proton-coupled folate transporter (Homo sapiens); test: Binding affinity to human PCFT expressed in Chinese hamster R2/PCFT4 cells assessed as intracellular drug transport rate at 37 degC at pH 6.8 measured over 2 mins by Lineweaver-Burk plot analysis; assay type: cell-based; procedure, shortened: as §4
[17] = system: R2; test: Cytotoxicity against PCFT-null Chinese hamster R2 cells assessed as cell growth inhibition after 96 hrs by CellTiter-Blue assay; assay type: cell-based, Cricetulus griseus; conditions: R2, 96 h
[18] = system: R2; test: Cytotoxicity against Chinese hamster R2 cells transfected with empty PCDNA3 assessed as cell growth inhibition after 96 hrs by CellTiter-Blue assay; assay type: cell-based, Cricetulus griseus
[19] = system: KB; test: Antiproliferative activity against human KB cells expressing FRalpha/PCFT/RFC assessed as cell growth inhibition after 96 hrs by CellTiter-Blue assay; assay type: functional, cell-based
[20] = molecular target: T3, Trifunctional purine biosynthetic protein adenosine-3 (Homo sapiens, UniProt P22102); test: Inhibition of GARFTase in human KB cells expressing FRalpha/PCFT/RFC assessed as incorporation of [14C(U)]-glycine into [14C]-formyl GAR preincubated for 1 hr followed by azaserine, L-glutamine, 14C(U)]-glycine addition measured after 16 hrs; assay type: cell-based
T3 sequence (P22102 whole entry): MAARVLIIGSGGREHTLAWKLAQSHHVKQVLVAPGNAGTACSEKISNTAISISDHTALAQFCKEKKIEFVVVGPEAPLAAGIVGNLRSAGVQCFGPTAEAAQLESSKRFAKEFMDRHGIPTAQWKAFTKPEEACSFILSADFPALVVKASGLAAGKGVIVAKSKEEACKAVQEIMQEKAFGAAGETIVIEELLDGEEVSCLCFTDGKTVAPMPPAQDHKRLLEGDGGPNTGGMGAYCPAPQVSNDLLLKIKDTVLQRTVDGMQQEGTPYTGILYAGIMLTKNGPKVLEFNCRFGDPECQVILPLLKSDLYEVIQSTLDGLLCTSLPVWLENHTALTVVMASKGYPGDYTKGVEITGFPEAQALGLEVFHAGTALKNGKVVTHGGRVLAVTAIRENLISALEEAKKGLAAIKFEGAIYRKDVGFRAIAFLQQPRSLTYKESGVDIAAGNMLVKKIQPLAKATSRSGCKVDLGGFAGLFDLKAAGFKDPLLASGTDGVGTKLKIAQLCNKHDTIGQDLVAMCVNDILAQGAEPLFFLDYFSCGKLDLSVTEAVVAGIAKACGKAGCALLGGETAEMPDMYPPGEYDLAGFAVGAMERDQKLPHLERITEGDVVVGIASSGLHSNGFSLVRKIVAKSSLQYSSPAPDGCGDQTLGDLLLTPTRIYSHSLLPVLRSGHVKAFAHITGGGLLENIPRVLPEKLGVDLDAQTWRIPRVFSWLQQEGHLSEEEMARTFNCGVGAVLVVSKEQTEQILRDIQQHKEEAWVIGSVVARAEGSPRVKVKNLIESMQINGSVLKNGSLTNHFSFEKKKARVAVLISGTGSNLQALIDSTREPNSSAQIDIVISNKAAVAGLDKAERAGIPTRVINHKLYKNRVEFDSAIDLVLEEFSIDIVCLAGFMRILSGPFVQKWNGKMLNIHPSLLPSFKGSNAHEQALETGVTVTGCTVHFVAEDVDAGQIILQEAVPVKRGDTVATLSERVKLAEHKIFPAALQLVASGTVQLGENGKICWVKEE
Procedure, shortened: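 In situ assay in KB cells. Cells were exposed to a range of drug concentrations with [14C]glycine for 16 h under proliferation-assay conditions, with azaserine present. Radiolabelled metabolites were extracted and separated on anion exchange columns, and [14C]formyl GAR quantified. Mean ±SE of three experiments.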

[21] = molecular target: T3, Trifunctional purine biosynthetic protein adenosine-3; test: Inhibition of human recombinant His-tagged GARFTase assessed as formation of 5,8-dideazafolate from 10-formyl-5,80-dideazafolic acid measured every 15 secs over 20 mins by spectrophotometric analysis

Sequence of Folate receptor alpha (Homo sapiens) (P15328 25-234 limits assumed): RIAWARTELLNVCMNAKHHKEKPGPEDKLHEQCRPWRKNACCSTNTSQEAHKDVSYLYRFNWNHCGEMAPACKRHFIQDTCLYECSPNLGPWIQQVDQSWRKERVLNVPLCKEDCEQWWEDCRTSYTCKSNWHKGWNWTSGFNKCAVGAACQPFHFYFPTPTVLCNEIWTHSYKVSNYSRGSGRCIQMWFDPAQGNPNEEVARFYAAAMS
Sequence of Folate receptor beta (Homo sapiens) (P14207 17-230 limits assumed): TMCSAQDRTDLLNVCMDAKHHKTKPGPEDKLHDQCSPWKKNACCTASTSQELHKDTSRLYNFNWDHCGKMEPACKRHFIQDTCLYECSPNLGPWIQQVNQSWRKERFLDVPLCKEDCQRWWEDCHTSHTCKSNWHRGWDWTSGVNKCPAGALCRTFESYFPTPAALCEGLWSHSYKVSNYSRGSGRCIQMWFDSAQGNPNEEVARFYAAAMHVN

## Nc1nc2[nH]c(CCCc3ccc(C(=O)N[C@@H](CCC(=O)O)C(=O)O)s3)cc2c(=O)[nH]1
[1]
  Activity: Active
[2]
  Activity: 7.9%
[3]
  T/C: 79%
[4]
  Activity: Non-toxic
[5]
  IC50: 101 nM
[6]
  IC50: 0.73 nM
[7]
  IC50: 2.2 nM
[8]
  IC50: 47 nM
[9]
  Activity: 70%
[10]
  Activity: 50%
[11]
  inhibition: inactive
[12]
  inhibition: inactive
[13]
  IC50: 101 nM

## Nc1nc2[nH]cc(CCc3ccc(C(=O)N[C@@H](CCC(=O)O)C(=O)O)cc3)c2c(=O)[nH]1 [PEMETREXED]
[14]
  Drug uptake: Not Active
[15]
  K: 0.044 µM
[16]
  K: 0.27 µM

## Nc1nc(N)c2c(CCCc3cc(C(=O)N[C@@H](CCC(=O)O)C(=O)O)cs3)coc2n1
[17]
  IC50: > 1000 nM
[18]
  IC50: > 1000 nM
[19]
  IC50: 70.3 nM
[5]
  IC50: > 1000 nM
[11]
  inhibition: inactive
[12]
  inhibition: inactive
[20]
  IC50: 101 nM
[21]
  Ki: 6.5 µM
